Measured values collected from several papers.
Protocols differ between the studies behind these lines.
SMARCA2: SWI/SNF-related matrix-associated actin-dependent regulator of chromatin subfamily A member 2 (SMARCA2, Homo sapiens, UniProt P51531)
BRAF V600E: Serine/threonine-protein kinase B-raf (BRAF, Homo sapiens, UniProt P15056, V600E)
Map2k4: Dual specificity mitogen-activated protein kinase kinase 4 (Map2k4, Mus musculus, UniProt P47809)
Blk: Tyrosine-protein kinase Blk (Blk, Mus musculus, UniProt P16277)
PADI2: Protein-arginine deiminase type-2 (PADI2, Homo sapiens, UniProt Q9Y2J8)
DRD2: D(2) dopamine receptor (DRD2, Homo sapiens, UniProt P14416)
BPTF: Nucleosome-remodeling factor subunit BPTF (BPTF, Homo sapiens, UniProt Q12830)

CC/C=C1\CCn2c1nc(=O)c1c(Cl)cccc12  ΔTm (SMARCA2; thermal stability, DSF; 100 µM): -1.47 °C
Cc1ncsc1-c1ccc(CNC(=O)[C@@H]2C[C@@H](O)CN2C(=O)[C@@H](NC(=O)C2(F)CC2)C(C)(C)C)c(OCCOCCOCCN2CCN(c3cc(-c4ccccc4O)nnc3N)CC2)c1  Dmax (SMARCA2; protein level, degrader; MV4-11): ~65%
Cc1ccc(C(CS(=O)(=O)c2ccccc2)=NNc2nc(C)c(N=Nc3cccc(C)c3)s2)cc1  inhibition (BRAF V600E; enzyme activity, inhibitor, ATP luminescence; 10 µM): 92%
Cc1ccc(NC(=O)c2ccc(C)c(C(F)(F)F)c2)cc1C#Cc1nn(C2CCC(O)CC2)c2ncnc(N)c12 (stereo not shown)  remaining signal (Map2k4; cell-free assay; 10 µM): 49%
Nc1ncnc2occ(-c3ccc(NC(=O)Nc4cc(C(F)(F)F)ccc4F)cc3)c12  remaining signal (Epidermal growth factor receptor (EGFR, Homo sapiens, UniProt P00533, G719S); cell-free assay; 20 µM): 11%
NCCCC[C@H](NC(=O)[C@@H]1CCCN1C(=O)[C@@H]1CSSC[C@H](N)C(=O)N[C@@H](Cc2ccc(O)cc2)C(=O)N[C@@H](Cc2ccccc2)C(=O)N[C@@H](CCC(N)=O)C(=O)N[C@@H](CC(N)=O)C(=O)N1)C(=O)NCC(N)=O  Emax (Vasopressin V2 receptor (AVPR2, Homo sapiens, UniProt P30518); cAMP, agonist, TR-FRET; CHO-K1): ~100%
CCCOc1ccc(OC)c(F)c1C(=O)c1ccc(C(=O)N[C@@H]2CNC[C@H]2NC(=O)c2ccc3[nH]ncc3c2)cc1  remaining activity (Blk; enzyme activity, inhibitor; 10 µM): 42%
CC(C)(C)/C=C1\CCn2c1nc(=O)c1c(Cl)cccc12  ΔTm (SMARCA2; thermal stability, DSF; 100 µM): -0.14 °C
Cc1ccc(C(=O)Nc2ccc(CN3CCN(C)CC3)c(C(F)(F)F)c2)cc1C#Cc1cnc2cccnn12  remaining activity (Serine/threonine-protein kinase Nek5 (NEK5, Homo sapiens, UniProt Q6P3R8); enzyme activity, inhibitor; 23.5 nM): 97%
N=C(CCl)NCCC[C@H](NC(=O)c1ccccc1C(=O)O)c1nn[nH]n1  kinact/KI (PADI2; enzyme activity, inhibitor): 162 M⁻¹ s⁻¹
C[S+]([O-])c1ccc(-c2nc(-c3ccncc3)c(-c3ccc(F)cc3)[nH]2)cc1 (stereo not shown)  ΔTm (SMARCA2; thermal stability, DSF; 10 µM): 0.31 °C
CCC(/C=C1\CCn2c1nc(=O)c1ccc(Cl)cc12)CC  ΔTm (SMARCA2; thermal stability, DSF; 100 µM): -2.09 °C
NS(=O)(=O)c1ccc(CCNCc2ccc(-c3ccccc3F)o2)cc1  inhibition (DRD2; enzyme activity, inhibitor; 10 µM): 34.6%
Oc1ccc(-c2nc(-c3ccncc3)c(-c3ccc(F)cc3)[nH]2)cc1  ΔTm (BPTF; thermal stability, DSF; 10 µM): 0.18 °C
CCC(CC)CC1CCn2c1nc(=O)c1c(Cl)cccc12 (racemic)  ΔTm (SMARCA2; thermal stability, DSF; 100 µM): 1.33 °C
Cc1ccc(C(CS(=O)(=O)c2ccccc2)=NNc2nc(C)c(N=Nc3ccccc3)s2)cc1  inhibition (BRAF V600E; enzyme activity, inhibitor, ATP luminescence; 10 nM): 26%
COc1ccc(S(N)(=O)=O)cc1C(=O)NCCCN1CCN(c2ccccc2OC)CC1  inhibition (DRD2; enzyme activity, inhibitor; 10 µM): 62.4%
Cc1cnc(NC2CCOCC2)nc1-n1cnc(C(=O)NC(CN)c2cc(F)cc(Cl)c2)c1 (stereo not shown)  remaining activity (Map2k4; enzyme activity, inhibitor, radiometric; 1 µM): 63%
CC(C)(C)n1nnc([C@H](CCCNC(=N)CCl)NC(=O)c2ccccc2C(=O)O)n1  kinact/KI (PADI2; enzyme activity, inhibitor): 1000 M⁻¹ s⁻¹
Cc1ccc(Nc2nccc(N(C)c3ccc4c(C)n(C)nc4c3)n2)cc1S(N)(=O)=O  inhibition (Blk; enzyme activity, inhibitor; 10 µM): 73%
N=C(CF)NCCC[C@H](NC(=O)c1ccccc1)c1nn[nH]n1  kinact/KI (PADI2; enzyme activity, inhibitor): 6.42 M⁻¹ s⁻¹
CC(C)(C)c1nc(-c2cccc(NS(=O)(=O)c3c(F)cccc3F)c2F)c(-c2ccnc(N)n2)s1  inhibition (BRAF V600E; enzyme activity, inhibitor, ATP luminescence; 0.1 µM): 58%
CN(C)/C=C1\CCCn2c1nc(=O)c1c(Cl)cccc12  ΔTm (SMARCA2; thermal stability, DSF; 100 µM): 0.49 °C
N=C(CCl)NCCC[C@H](NC(=O)c1ccccc1)c1nn[nH]n1  kinact/KI (PADI2; enzyme activity, inhibitor): 14.5 M⁻¹ s⁻¹
Cc1ccc(C(CS(=O)(=O)c2ccccc2)=NNC2=NC(=O)C(=NNc3ccc([N+](=O)[O-])cc3)S2)cc1  inhibition (BRAF V600E; enzyme activity, inhibitor, ATP luminescence; 1 µM): 72%
O=c1nc2n(c3cccc(Cl)c13)CC/C2=C\c1ccccc1  ΔTm (SMARCA2; thermal stability, DSF; 100 µM): 2.14 °C
Cc1ccc(C(CS(=O)(=O)c2ccccc2)=NNC(N)=S)cc1  inhibition (BRAF V600E; enzyme activity, inhibitor, ATP luminescence; 1 µM): 69%
CCC(/C=C1\CCn2c1nc(=O)c1cc(O)ccc12)CC  ΔTm (SMARCA2; thermal stability, DSF; 100 µM): -0.28 °C
N=C(CF)NCCC[C@H](NC(=O)c1ccccc1C(=O)O)c1nn[nH]n1  kinact/KI (PADI2; enzyme activity, inhibitor): 42.5 M⁻¹ s⁻¹
NC1=NCC(c2cccc3ccccc23)OC1 (stereo not shown)  ΔTm (Beta-secretase 1 (BACE1, Homo sapiens, UniProt P56817); thermal stability, DSF; 2.1 mM, pH 5.4): 0.63 °C
CC(=O)N[C@H]1CSSC[C@@H](C(=O)N[C@@H](Cc2c[nH]c3ccccc23)C(N)=O)NC(=O)[C@H](Cc2ccccc2)NC(=O)[C@H](CCCNC(=N)N)NC1=O  inhibition (Melanocortin receptor 3 (MC3R, Homo sapiens, UniProt P41968); ligand displacement, radioligand; 10 µM, 40 min): 42%
Cc1cnc(Nc2ccc(OCCN3CCCC3)cc2)nc1Nc1cccc(S(=O)(=O)NC(C)(C)C)c1  ΔTm (SMARCA2; thermal stability, DSF; 10 µM): -0.09 °C
Cc1ccc(C(CS(=O)(=O)c2ccccc2)=NN=C2N=C(c3ccc(C)cc3)CS2)cc1  inhibition (BRAF V600E; enzyme activity, inhibitor, ATP luminescence; 10 nM): 22%
NS(=O)(=O)c1ccc(Nc2nc(-c3ccc(F)cc3)c3ccccc3n2)cc1  remaining binding (BPTF; binding, competition with immobilised ligand; 1 µM): 63%
Cc1ccc(C(CS(=O)(=O)c2ccccc2)=NN=C2N=C(c3ccc(Br)cc3)CS2)cc1  inhibition (BRAF V600E; enzyme activity, inhibitor, ATP luminescence; 10 µM): 92%
CCC(/C=C1\CCn2c1nc(=O)c1cc(OC)ccc12)CC  ΔTm (SMARCA2; thermal stability, DSF; 100 µM): 0.14 °C
Cc1cc(=O)oc2cc(NC(=O)[C@@H](N)CCCNC(=N)N)ccc12  Km (Endoplasmic reticulum aminopeptidase 2 (ERAP2, Homo sapiens, UniProt Q6P179); enzyme activity, substrate): 88 µM
